# According to ChEMBL document CHEMBL3808312, “Bioactive Constituents of Glycyrrhiza uralensis (Licorice): Discovery of the Effective Components of a Traditional Herbal Medicine” (J Nat Prod, 2016):
# pIC50: −log10 of the molar value. Activity calls are given as the source filed them. The calls are words filed in the database; no cut-off is given here. Peptide text beside a SMILES is read from it. * marks the point of attachment. Cbz = O=C(OCc1ccccc1)*
# Legend:
# SW480 [1] = assay: (§1) Inhibition of NFkappaB transcription in human SW480 cells at by luciferase reporter gene assay; format: cell-based
# How it was run: (§2)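 SW480 cells (RPMI1640) stably transfected with an NF-κB luciferase reporter. […] MG132 positive control.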
# [2] = as §1; format: cell-based; how it was run: as §2
# SW480 [3] = assay: Inhibition of NFkappaB transcription in human SW480 cells at 10 uM by luciferase reporter gene assay; format: cell-based; how it was run: as §2
# Acetylcholinesterase [4] = biological target: T1, Acetylcholinesterase (Homo sapiens, UniProt P22303); assay: Inhibition AChE (unknown origin) using ATCI as substrate assessed as hydrolysis of ATCI at 25 uM measured every 1 min for 10 times
# How it was run: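 Commercial AChE (added as 0.025 U/mL solution) in Tris-HCl (30 mM, pH 8.0) with DTNB (added as 0.26 mM) and ATCI substrate (added as 0.2 mM); 200 μL mixture at room temperature. Thiocholine release read at 405 nm every min, 10 reads; linear slope taken as rate. Screening at 25 μM; galanthamine positive control.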
# Acetylcholinesterase [5] = biological target: T1, Acetylcholinesterase; assay: Inhibition AChE (unknown origin) using ATCI as substrate assessed as hydrolysis of ATCI after 10 mins measured every 1 min for 10 times
# [6] = biological target: T2, Nuclear factor erythroid 2-related factor 2 (Homo sapiens) (UniProt Q16236); assay: Activation of NRF2 transcription in human HepG2C8 cells at 10 uM after 6 hrs by luciferase reporter gene assay relative to control; format: cell-based
# T2 sequence (whole entry): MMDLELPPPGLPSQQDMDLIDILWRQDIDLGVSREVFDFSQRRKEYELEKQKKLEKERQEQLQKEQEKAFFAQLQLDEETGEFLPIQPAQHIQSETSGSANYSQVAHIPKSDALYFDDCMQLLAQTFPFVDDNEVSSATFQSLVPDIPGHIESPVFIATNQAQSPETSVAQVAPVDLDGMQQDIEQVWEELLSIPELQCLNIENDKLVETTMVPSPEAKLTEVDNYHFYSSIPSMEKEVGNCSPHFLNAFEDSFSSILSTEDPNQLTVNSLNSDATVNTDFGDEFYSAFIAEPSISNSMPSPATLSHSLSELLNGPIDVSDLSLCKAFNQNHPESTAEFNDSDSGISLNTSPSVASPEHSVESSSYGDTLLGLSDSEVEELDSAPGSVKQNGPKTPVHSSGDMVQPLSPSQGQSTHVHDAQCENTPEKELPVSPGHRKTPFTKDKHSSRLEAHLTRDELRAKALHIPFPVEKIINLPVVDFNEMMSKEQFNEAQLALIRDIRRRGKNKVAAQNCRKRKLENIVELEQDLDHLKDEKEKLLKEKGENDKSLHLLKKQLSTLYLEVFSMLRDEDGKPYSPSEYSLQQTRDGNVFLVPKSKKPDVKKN
# How it was run: (§3)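 Luciferase reporter in HepG2C8 cells, which are HepG2 stably transfected with an Nrf2 luciferase reporter and grown in MEM. Screened at 10 μM, with dose-response over 2.5−40 μM. Activity expressed as fold of control. tBHQ positive control.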
# RAW264.7 [7] = assay: Antiinflammatory activity in mouse RAW264.7 cells assessed as inhibition of LPS-induced nitric oxide production after 24 hrs by Griess assay; format: functional, cell-based; conditions: RAW264.7, 24 h
# How it was run: (§4)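 RAW264.7 cells plated at 1.2 × 10^5/well in RPMI1640 and co-treated with compound and 1 μg/mL LPS for 24 h. Nitrite in medium read with Griess reagent (sulfanilamide/naphthylethylenediamine, phosphoric acid) after 15 min at 37 °C, absorbance 540 nm. […] Curcumin positive control.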
# Influenza A virus = assay: Antiviral activity against Influenza A virus A/WSN/33(H1N1) infected in MDCK cells at 100 uM preincubated with virus for 15 mins followed by cells addition measured at 36 hrs post infection; format: functional, A/WSN/1933(H1N1)
# How it was run: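 MDCK canine kidney cells grown in DMEM and infected with influenza A/WSN/33 (H1N1). Compounds screened at 100 μM. Oseltamivir phosphate served as the positive control.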
# [8] = biological target: T3, Tyrosinase (Homo sapiens) (UniProt P14679); assay: Inhibition of tyrosinase (unknown origin) using L-tyrosine as substrate assessed as oxidation of L-tyrosine at 20 uM after 15 mins
# T3 sequence (whole entry): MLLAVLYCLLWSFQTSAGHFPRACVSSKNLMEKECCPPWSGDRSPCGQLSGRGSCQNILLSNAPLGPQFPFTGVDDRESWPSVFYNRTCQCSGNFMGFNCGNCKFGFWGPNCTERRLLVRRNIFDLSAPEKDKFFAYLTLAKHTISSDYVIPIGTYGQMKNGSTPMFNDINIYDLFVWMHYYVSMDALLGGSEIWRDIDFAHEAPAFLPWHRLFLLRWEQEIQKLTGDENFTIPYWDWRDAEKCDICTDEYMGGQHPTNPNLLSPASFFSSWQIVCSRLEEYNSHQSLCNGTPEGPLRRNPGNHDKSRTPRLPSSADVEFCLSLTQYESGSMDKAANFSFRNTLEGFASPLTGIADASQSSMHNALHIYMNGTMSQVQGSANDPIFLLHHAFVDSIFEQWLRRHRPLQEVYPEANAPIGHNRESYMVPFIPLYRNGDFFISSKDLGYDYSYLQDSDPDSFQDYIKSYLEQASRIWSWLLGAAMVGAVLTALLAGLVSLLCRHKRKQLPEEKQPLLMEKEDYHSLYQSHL
# How it was run: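 Tyrosinase at 333 U/mL (stock) in 45 mM sodium phosphate, pH 6.6, with 2 mM L-tyrosine (stock). Incubated 37 °C for 15 min; oxidation read at 492 nm. Screened at 20 μM; dose-response for IC50. Glyasperin C positive control.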
# RAW264.7 [9] = assay: Antiinflammatory activity in mouse RAW264.7 cells assessed as inhibition of LPS-induced nitric oxide production at 10 uM after 24 hrs by Griess assay; format: functional; how it was run: as §4
# [10] = biological target: T4, Tyrosine-protein phosphatase non-receptor type 1 (Homo sapiens) (UniProt P18031); conditions: 5 uM
# T4 sequence (whole entry): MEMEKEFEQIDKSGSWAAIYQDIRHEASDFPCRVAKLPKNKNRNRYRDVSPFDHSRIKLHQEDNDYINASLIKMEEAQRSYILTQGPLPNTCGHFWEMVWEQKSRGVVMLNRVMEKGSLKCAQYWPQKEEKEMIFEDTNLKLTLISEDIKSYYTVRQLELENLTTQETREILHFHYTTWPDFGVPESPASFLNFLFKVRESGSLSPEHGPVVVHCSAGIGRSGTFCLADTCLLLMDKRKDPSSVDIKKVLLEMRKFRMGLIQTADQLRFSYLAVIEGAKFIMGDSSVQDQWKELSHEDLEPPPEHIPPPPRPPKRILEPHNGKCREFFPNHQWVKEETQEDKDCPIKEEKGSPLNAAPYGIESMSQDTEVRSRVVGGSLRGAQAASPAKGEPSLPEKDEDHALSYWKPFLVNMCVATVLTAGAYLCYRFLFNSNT
# [11] = biological target: T4, Tyrosine-protein phosphatase non-receptor type 1 (Homo sapiens); assay: Inhibition of recombinant human PTP1B assessed as hydrolysis of p-nitrophenyl phosphate at 25 uM after 30 mins relative to control
# SW480 [12] = assay: Cytotoxicity against human SW480 cells assessed as reduction in cell viability after 24 hrs by MTS assay; format: functional, cell-based; conditions: SW480, 24 h
# How it was run: (§5)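 Cells seeded at 5 × 10^3/well and cultured overnight, then exposed to compounds for 24 h. Viability read by MTS. Media: SW480 in RPMI1640, A549 in DMEM, MCF7 in MEM. […] Irinotecan positive control.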
# A549 = assay: Cytotoxicity against human A549 cells assessed as reduction in cell viability after 24 hrs by MTS assay; format: functional, cell-based; conditions: A549, 24 h; how it was run: as §5
# HepG2 [13] = assay: Cytotoxicity against human HepG2 cells assessed as reduction in cell viability after 24 hrs by MTS assay; format: functional, cell-based; conditions: HepG2, 24 h; how it was run: as §5
# [14] = biological target: T5, Tyrosine-protein phosphatase non-receptor type 1 (Homo sapiens, UniProt P18031); assay: Inhibition of recombinant human PTP1B assessed as hydrolysis of p-nitrophenyl phosphate
# T5 sequence (P18031 whole entry): T4 sequence (whole entry)
# MCF7 = assay: Cytotoxicity against human MCF7 cells assessed as reduction in cell viability after 24 hrs by MTS assay; format: functional, cell-based; conditions: MCF7, 24 h; how it was run: as §5
# MDCK = assay: Cytotoxicity against MDCK cells after 36 hrs; format: cell-based, Canis lupus familiaris; conditions: dog
# [15] = biological target: T2, Nuclear factor erythroid 2-related factor 2 (Homo sapiens); assay: Activation of NRF2 transcription in human HepG2C8 cells after 6 hrs by luciferase reporter gene assay; format: cell-based; how it was run: as §3
# HepG2 [16] = assay: Toxicity in human HepG2 cells at 20 to 40 uM; format: cell-based; conditions: hepg2, 40 µM
# T1 sequence (P22303 whole entry): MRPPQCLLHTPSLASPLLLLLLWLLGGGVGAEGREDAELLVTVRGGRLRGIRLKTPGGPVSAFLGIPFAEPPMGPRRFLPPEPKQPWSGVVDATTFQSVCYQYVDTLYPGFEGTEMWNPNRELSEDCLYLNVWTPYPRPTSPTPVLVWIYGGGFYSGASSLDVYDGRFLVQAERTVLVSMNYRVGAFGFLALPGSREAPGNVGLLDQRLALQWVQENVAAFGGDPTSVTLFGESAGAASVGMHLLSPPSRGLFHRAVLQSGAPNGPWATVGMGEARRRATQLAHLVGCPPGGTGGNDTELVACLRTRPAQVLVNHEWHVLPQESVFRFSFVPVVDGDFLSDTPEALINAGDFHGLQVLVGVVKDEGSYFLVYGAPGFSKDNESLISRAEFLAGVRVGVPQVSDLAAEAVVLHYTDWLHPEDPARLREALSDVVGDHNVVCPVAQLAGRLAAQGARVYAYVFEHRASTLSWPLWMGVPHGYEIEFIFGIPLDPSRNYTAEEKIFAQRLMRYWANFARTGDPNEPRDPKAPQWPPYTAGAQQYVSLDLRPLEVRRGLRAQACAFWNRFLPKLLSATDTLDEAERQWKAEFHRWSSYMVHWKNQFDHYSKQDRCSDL
compound,measurement,setting,value
CC1(C)C=Cc2c(ccc3c2OC[C@@H](c2ccc(O)cc2O)C3)O1 [GLABRIDIN],inhibition,SW480 [1],Dose-dependent effect
same,pIC50,[2],4.67
same,inhibition,SW480 [3],> 30%
COc1cc2occ(-c3ccc(O)cc3O)c(=O)c2c(O)c1CC=C(C)C,inhibition,Acetylcholinesterase [4],83%
same,pIC50,Acetylcholinesterase [5],5.00
COc1cc(O)cc2c1[C@@H]1Oc3c(ccc4c3C=CC(C)(C)O4)[C@@H]1CO2,inhibition,SW480 [1],Dose-dependent effect
same,pIC50,[2],4.59
same,inhibition,SW480 [3],> 30%
COc1c2c(cc(O)c1CC=C(C)C)OCC(c1ccc(O)cc1O)=C2,fold change (FC),[6],4.7
same,pIC50,RAW264.7 [7],5.09
same,Activity,Influenza A virus,>30%
same,inhibition,[8],inactive
same,inhibition at 10 µM,"RAW264.7 [9]; RAW264.7, 24 h",> 50%
C[C@H]1[C@H](C)CC[C@]2(C(=O)O)CC[C@]3(C)C(=CC[C@@H]4[C@@]5(C)CC[C@H](O)C(C)(C)[C@@H]5CC[C@]43C)[C@H]12,inhibition,[10],45%
COc1c(CC=C(C)C)c(O)cc2oc(-c3ccc(O)cc3O)cc12 [LICOCOUMARONE],inhibition,SW480 [1],Dose-dependent effect
same,pIC50,[2],5.29
same,inhibition,SW480 [3],> 30%
same,pIC50,RAW264.7 [7],5.07
same,Activity,Influenza A virus,>30%
same,inhibition,[11],> 90%
CC(C)=CCc1c(O)ccc(-c2coc3cc(O)c(CC=C(C)C)c(O)c3c2=O)c1O,pIC50,SW480 [12],5.19
same,pIC50,A549,5.15
same,pIC50,HepG2 [13],5.96
same,pIC50,[14],6.40
same,pIC50,MCF7,5.22
same,inhibition,Acetylcholinesterase [4],71%
same,inhibition,[11],> 95%
same,Activity,MDCK,Toxic
CC(C)=CCc1c(O)cc2occ(-c3ccc(O)cc3O)c(=O)c2c1O [UNCINANONE A],fold change (FC),[6],6.68
same,Activity,Influenza A virus,>30%
same,Activity,[15],Dose-dependent effect
same,Activity,HepG2 [16],Toxic
COc1cc2oc(-c3ccc(O)cc3O)cc2c(OC)c1CC=C(C)C,Activity,Influenza A virus,>30%
same,inhibition,[11],> 90%
same,inhibition,RAW264.7 [9],inactive
CC(C)=CCc1cc(-c2coc3cc(O)c(CC=C(C)C)c(O)c3c2=O)cc(O)c1O,pIC50,SW480 [12],5.19
same,pIC50,A549,5.19
same,pIC50,HepG2 [13],5.36
same,pIC50,[14],5.52
same,pIC50,MCF7,5.18
same,inhibition,[11],> 95%
same,Activity,MDCK,Toxic
CC(C)C[C@@H](C=O)NC(=O)[C@H](CC(C)C)NC(=O)[C@H](CC(C)C)NC(=O)OCc1ccccc1 [MG-132] (Cbz-Leu-Leu-Leu-aldehyde),inhibition,SW480 [1],Dose-dependent effect
same,pIC50,[2],4.53
same,inhibition,SW480 [3],23%
